{
  "source": "ChEMBL document CHEMBL4334464",
  "about": "“From Phenylthiazoles to Phenylpyrazoles: Broadening the Antibacterial Spectrum toward Carbapenem-Resistant Bacteria” (J Med Chem, 2019)",
  "key": {"Staphylococcus aureus [1]": {"test_system": "Staphylococcus aureus", "experiment": "Antibacterial activity against methicillin-resistant Staphylococcus aureus NRS123-USA400 clinical isolates assessed as ratio of MIC after and before 13 serial passages by broth microdilution assay", "type": "functional", "procedure,_shortened": "(§1)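 MRSA USA400 was serially passaged over a 14-day period in the presence of each compound or control antibiotic. MIC was determined by broth microdilution after each passage. A four-fold rise in MIC was taken as a sign of resistance.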"}, "Staphylococcus aureus [2]": {"test_system": "Staphylococcus aureus", "experiment": "Antibacterial activity against methicillin-resistant Staphylococcus aureus NRS123-USA400 clinical isolates assessed as ratio of MIC after and before 1 serial passages by broth microdilution assay", "type": "functional", "procedure,_shortened": "as §1"}},
  "data": [
    {"smiles": "CO[C@H]1/C=C/O[C@@]2(C)Oc3c(C)c(O)c4c(O)c(c(/C=N/N5CCN(C)CC5)c(O)c4c3C2=O)NC(=O)/C(C)=C\\C=C\\[C@H](C)[C@H](O)[C@@H](C)[C@@H](O)[C@@H](C)[C@H](OC(C)=O)[C@@H]1C", "note": "[RIFAMPIN]", "values": [
      {"measurement": "Ratio", "setting": "Staphylococcus aureus [1]", "value": ">500000"},
      {"measurement": "Ratio", "setting": "Staphylococcus aureus [2]", "value": 7}
    ]}
  ]
}
